Measurements as given in ChEMBL document CHEMBL2163230, “Identification of a glutathione peroxidase inhibitor that reverses resistance to anticancer drugs in human B-cell lymphoma cell lines” (Bioorg Med Chem Lett, 2012).
The source made the active and inactive calls. No cut-off for these calls is given here.

Experiments:
[1] = biological target: T1, Glutathione peroxidase 1 (Homo sapiens, UniProt P07203); assay: Inhibition of GPx1 using gultathione as substrate by glutathione reductase-coupled assay
T1 sequence (P07203 whole entry): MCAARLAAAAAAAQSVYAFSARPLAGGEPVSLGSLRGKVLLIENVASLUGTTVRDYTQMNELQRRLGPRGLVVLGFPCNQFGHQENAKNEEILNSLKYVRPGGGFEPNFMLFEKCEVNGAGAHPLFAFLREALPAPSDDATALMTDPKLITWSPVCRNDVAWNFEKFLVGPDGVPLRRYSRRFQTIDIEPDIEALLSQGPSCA
In short: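 GPx activity read as NADPH consumption at 340 nm. GPx oxidizes GSH to GSSG with H2O2 as co-substrate, and glutathione reductase reduces GSSG back to GSH. Earlier method, adapted to 96-well format. 0.1% Triton X-100 in all incubations to prevent compound precipitation. Docking used bovine erythrocyte GPx1.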

[2] = biological target: T2, Glutathione peroxidase 1 (Homo sapiens) (UniProt P07203); settings: 250 uM
T2 sequence (whole entry): T1 sequence (P07203 whole entry)

[3] = biological target: T3, Glutathione reductase, mitochondrial (Homo sapiens) (UniProt P00390); assay: Inhibition of glutathione reductase up to 200 uM
T3 sequence (whole entry): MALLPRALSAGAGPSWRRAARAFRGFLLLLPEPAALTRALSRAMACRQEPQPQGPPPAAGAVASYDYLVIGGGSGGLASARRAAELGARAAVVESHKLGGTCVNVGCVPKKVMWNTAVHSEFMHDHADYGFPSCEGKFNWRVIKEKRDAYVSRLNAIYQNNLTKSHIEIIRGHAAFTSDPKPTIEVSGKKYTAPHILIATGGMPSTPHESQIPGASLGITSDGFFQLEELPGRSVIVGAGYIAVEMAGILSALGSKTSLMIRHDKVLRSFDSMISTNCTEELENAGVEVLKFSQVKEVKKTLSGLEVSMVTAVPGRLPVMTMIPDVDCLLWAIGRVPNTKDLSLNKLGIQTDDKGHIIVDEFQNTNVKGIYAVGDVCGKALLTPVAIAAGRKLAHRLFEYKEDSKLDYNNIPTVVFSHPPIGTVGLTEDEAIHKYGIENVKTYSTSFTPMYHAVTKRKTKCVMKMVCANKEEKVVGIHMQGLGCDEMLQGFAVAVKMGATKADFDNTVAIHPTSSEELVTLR
In short: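 Specific glutathione reductase assay (earlier method), compound tested at up to 200 µM.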

[4] = biological target: T2, Glutathione peroxidase 1 (Homo sapiens); settings: 50 uM
[5] = Resistance ratio of IC50 for human bortezomib-resistant DOGUM cells to IC50 for human DOGUM cells; assay type: functional
[6] = Cytotoxicity against human bortezomib-resistant GUMBUS cells after 72 hrs by MTT assay; assay type: functional, cell-based
In short: (§1)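 Cells from two patients with chemotherapy-resistant non-Hodgkin B-cell lymphoma. Resistant sublines were made by exposure to methotrexate, etoposide, cisplatin or bortezomib in culture over 2–3 months. Microtiter MTT assay, giving the IC50 as mean ± SD of 3 or more independent experiments. Drugs were tested alone and with co-incubation with 25 µM inhibitor.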

[7] = Cytotoxicity against human GUMBUS cells after 72 hrs by MTT assay; assay type: functional, cell-based; in short: as §1
[8] = Resistance ratio of IC50 for human bortezomib-resistant GUMBUS cells to IC50 for human GUMBUS cells; assay type: functional
[9] = Cytotoxicity against human bortezomib-resistant DOGUM cells after 72 hrs by MTT assay; assay type: functional, cell-based; in short: as §1
[10] = Cytotoxicity against human DOGUM cells after 72 hrs by MTT assay; assay type: functional, cell-based; in short: as §1
[11] = Cytotoxicity against human methotrexate-resistant DOGUM cells after 72 hrs by MTT assay; assay type: functional, cell-based; in short: as §1
[12] = Cytotoxicity against human methotrexate-resistant GUMBUS cells after 72 hrs by MTT assay; assay type: functional, cell-based; in short: as §1
[13] = Resistance ratio of IC50 for human etoposide-resistant GUMBUS cells to IC50 for human GUMBUS cells; assay type: functional
[14] = Cytotoxicity against human etoposide-resistant GUMBUS cells after 72 hrs by MTT assay; assay type: functional, cell-based; in short: as §1
[15] = Resistance ratio of IC50 for human etoposide-resistant DOGUM cells to IC50 for human DOGUM cells; assay type: functional
[16] = Cytotoxicity against human etoposide-resistant DOGUM cells after 72 hrs by MTT assay; assay type: functional, cell-based; in short: as §1

With `Cc1nccn1CC(=O)N/N=C/c1ccc(O)cc1` as the compound, how does the IC50 [1] read?
Its IC50 is 169000 nM.

And the inhibition [2]?
The inhibition was “inactive”.

And the inhibition [3]?
Its inhibition is “inactive”.

What about the inhibition [4] of the same compound?
The inhibition was 15%.

With `CC(C)C[C@H](NC(=O)[C@H](Cc1ccccc1)NC(=O)c1cnccn1)B(O)O` [BORTEZOMIB] as the compound, how does the “Ratio IC50” value [5] read?
The value was 4.

And the IC50 [6]?
Its IC50 is 35 nM.

And the IC50 [7]?
Its IC50 is 6 nM.

And the “Ratio IC50” value [8]?
Its value is 6.

And the IC50 [9]?
The IC50 was 7 nM.

And the IC50 [10]?
The IC50 was 2 nM.

Which IC50 [11] does the source give for `CN(Cc1cnc2nc(N)nc(N)c2n1)c1ccc(C(=O)N[C@@H](CCC(=O)O)C(=O)O)cc1` [METHOTREXATE] here?
Its IC50 is 340 nM.

What about the IC50 [7] of the same compound?
The IC50 was 24 nM.

And the IC50 [12]?
Its IC50 is 534 nM.

What about the IC50 [10] of the same compound?
Its IC50 is 84 nM.

Which “Ratio IC50” value [13] does the source give for `COc1cc([C@@H]2c3cc4c(cc3[C@@H](O[C@@H]3O[C@@H]5CO[C@@H](C)O[C@H]5[C@H](O)[C@H]3O)[C@H]3COC(=O)[C@H]23)OCO4)cc(OC)c1O` [ETOPOSIDE] here?
Its value is 13.

What about the IC50 [14] of the same compound?
The IC50 was 570 nM.

And the “Ratio IC50” value [15]?
Its value is 4.

What about the IC50 [7] of the same compound?
Its IC50 is 42 nM.

What about the IC50 [16] of the same compound?
The IC50 was 280 nM.

What about the IC50 [10] of the same compound?
Its IC50 is 75 nM.
